Published values from different studies.
Protocols differ between the studies behind these lines.
F10: Coagulation factor X (F10, Homo sapiens, UniProt P00742)
OfChi-h: Chitinase (OfChi-h, Ostrinia furnacalis, UniProt Q4AE59)
WDR5: WD repeat-containing protein 5 (WDR5, Homo sapiens, UniProt P61964)
SLC22A12: Solute carrier family 22 member 12 (SLC22A12, Homo sapiens, UniProt Q96S37)

SMILES | target | effect on | action | technique | setting | endpoint | result
CC(=O)N[C@H]1Cc2ccc(cc2)OC/C=C/C[C@@H](C(=O)N[C@@H](CCCNC(=N)N)C(=O)c2nc3ccccc3s2)NC(=O)[C@H](CC(C)C)NC1=O | F10 | enzyme activity | inhibitor | absorbance | with preincubation | IC50 | 0.122 µM
CN(C)c1nc(NCc2cccc(C(F)(F)F)c2)c(/N=N/c2ccc(Cl)cc2)c(N(C)C)n1 | OfChi-h | enzyme activity | inhibitor | fluorescence |  | IC50 | 0.3 µM
C[C@@H]1CN(c2ccc(-c3cc(C(=O)NCCOCCOCCOCCOCCNC(=O)Cn4cc(-c5[nH]cc(C(=O)N[C@@H](CC(N)=O)c6ccc(F)c(Cl)c6)c5-c5ccc(Cl)cc5F)cn4)ccc3F)cc2NC(=O)c2c[nH]c(=O)cc2C(F)(F)F)C[C@H](C)N1C | WDR5 | binding |  | SPR |  | Kd | 0.0375 µM
CCNC(=O)N1CCN(c2nc(NC3CCN(C(=O)[C@@H](CCc4ccc(OC)cc4)NC(=O)[C@@H]4CCCCN4C(=O)C(=O)C(C)(C)CC)CC3)nc(N(Cc3cnn(C)c3)C3CC3)n2)CC1 | Bromodomain-containing protein 9 (BRD9, Homo sapiens, UniProt Q9H8M2) | binding |  | SPR |  | Kd | > 10 µM
CCCCc1ccc(CNc2nc(N(C)C)nc(N(C)C)c2/N=N/c2ccc(Cl)cc2)cc1 | OfChi-h | enzyme activity | inhibitor | fluorescence |  | Ki | 0.0194 µM
O=C(NO)c1cncc(OS(=O)(=O)Oc2ccc(-n3ccnc3)cc2)c1 | Histone deacetylase 7 (HDAC7, Homo sapiens, UniProt Q8WUI4) | enzyme activity | inhibitor | fluorescence |  | IC50 | 5.07 µM
Cn1c(=O)c2c(ncn2C)n(C)c1=O | SLC22A12 | transporter uptake | inhibitor | radiometric | oocytes | IC50 | > 5000 µM
C[C@@H]1CN(c2ccc(-c3cc(C(=O)NCCOCCOCCOCCOCCOCCOCCNC(=O)/C=C/c4[nH]cc(C(=O)N[C@@H](CC(N)=O)c5ccc(F)c(Cl)c5)c4-c4ccc(Cl)cc4F)ccc3F)cc2NC(=O)c2ccc(F)cc2C(F)(F)F)C[C@H](C)N1C | WDR5 | binding |  | SPR |  | Kd | 0.0808 µM
Nc1ncnc2c1ncn2[C@@H]1O[C@H](CO)[C@@H](O)[C@H]1O | SLC22A12 | transporter uptake | inhibitor | radiometric | oocytes | IC50 | > 10000 µM
CC(=O)N[C@H]1Cc2ccc(cc2)OC/C=C\CNC(=O)C[C@@H](C(=O)N[C@@H](CCCNC(=N)N)C(=O)c2nc3ccccc3s2)NC(=O)[C@H](CC(C)C)NC1=O | F10 | enzyme activity | inhibitor | absorbance | with preincubation | IC50 | 3.18 µM
C=CS(=O)(=O)c1ccc(Nc2nc(OCC3CCCCC3)c3nc[nH]c3n2)cc1 | Gasdermin-D (GSDMD, Homo sapiens, UniProt P57764) | binding |  | MST |  | Kd | 36.1 µM
